An excerpt weighted towards active compounds, which were near 29% of everything screened.
CYP2C19 inh: blocks human cytochrome P450 2C19; hit rate 21% among 96,000; P33261; CYP2C19 Supersomes, luciferin-H EGE luminescence, 30 min; inhibition, % at 5 µM; AID 778;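 active = CYP2C19 inhibition above a set limit at 5 µM in the primary screen, cut at about 50% in these data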;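 note: plate controls were negative control wells for no effect and 2.5 mM tranylcypromine positive control for full effect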
Target sequence (P33261 whole entry, looked up): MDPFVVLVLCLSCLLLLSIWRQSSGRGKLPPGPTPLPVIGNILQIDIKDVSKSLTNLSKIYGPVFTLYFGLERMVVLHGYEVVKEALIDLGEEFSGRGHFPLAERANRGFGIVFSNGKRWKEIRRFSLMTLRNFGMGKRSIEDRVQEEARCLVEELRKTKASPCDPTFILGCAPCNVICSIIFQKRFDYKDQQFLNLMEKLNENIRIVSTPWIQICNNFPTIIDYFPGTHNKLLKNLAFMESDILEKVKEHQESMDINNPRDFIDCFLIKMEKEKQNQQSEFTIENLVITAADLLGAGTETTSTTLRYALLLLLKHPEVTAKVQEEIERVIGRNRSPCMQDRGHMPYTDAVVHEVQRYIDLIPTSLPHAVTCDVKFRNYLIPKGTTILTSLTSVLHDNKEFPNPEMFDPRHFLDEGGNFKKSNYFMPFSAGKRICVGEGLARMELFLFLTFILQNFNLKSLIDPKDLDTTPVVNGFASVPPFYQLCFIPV
CYP2C19 activ: increases human CYP2C19 enzyme activity; P33261; recombinant CYP2C19, luciferin-H EGE luminescence; stronger effect = higher value; 0 = fully inhibited enzyme, 1 = untreated enzyme; activation factor at 5 µM; 96,000 tested, under 10 active;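 active = activation factor of at least 2 at 5 µM in the primary screen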;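 note: 0 = wells with 2.5 mM tranylcypromine and 1 = vehicle-only wells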
CYP2C9 inhib: human CYP2C9 inhibition; AID 777; inhibition, % at 5 µM; P11712; CYP2C9 Supersomes, luciferin-H conversion, luminescence; hit rate 20% among 96,000;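 active = blocking of liver enzyme CYP2C9 beyond about 50% at 5 µM, limit read from the data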
Ecoli WT expand: growth inhibitors of E. coli BW25113 wild type | hit rate 0.15% among 98,000 | growth inhibition, % at 100 µM | OD600 absorbance;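 active = growth inhibition above about 50% at one test dose, limit read from the data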;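 note: growth measured after 20 h incubation at 37 °C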
CYP2C9 act: increases human cytochrome P450 2C9 activity | recombinant CYP2C9, luciferin-H conversion, luminescence; stronger effect = higher value; factor 1 = untreated enzyme, 0 = blocked | AID 1024 | activation factor at 5 µM | hit rate 1.4% among 96,000;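 active = activation factor of 2 or more for CYP2C9 at a 5 µM dose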;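 note: 0 = sulfaphenazole-blocked wells and 1 = vehicle-only wells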
Ecoli tolC: blocks growth of E. coli BW25113 tolC mutant; growth inhibition, % at 10 µM (by protocol); OD615; hit rate 2.2% among 65,000; AID 573;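 active = growth inhibition at or above a cutoff equal to the mean over every tested compound plus 3 SD, cut at about 60% in these data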;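 note: growth measured after 20 h incubation at 37 °C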
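Test system: tolC-deleted E. coli BW25113; medium: LB with kanamycin 50 µg/mL; compound: single-point testing at 10 µM; incubation: 20 h compound exposure of bacteria at 37 °C; signal: OD at 615 nm; evaluation: growth inhibition in percent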
* = called active by the depositor; · = no result shown.

SMILES	CYP2C19 inh	CYP2C19 activ	CYP2C9 inhib	Ecoli WT expand	CYP2C9 act	Ecoli tolC
COc1ccc(N2C(=O)NC(NC(=O)c3ccncc3)(C(F)(F)F)C2=O)cc1 (stereo unspecified)	35	0.6	55*	-5	0.4	·
CN(C(=O)N1CCN(c2ccccn2)CC1)c1ccccc1	43	0.6	34	7	0.7	·
Cc1noc(NS(=O)(=O)c2ccc(N/C=C/C(=O)c3ccncc3)cc2)c1C	-8	1.1	51*	9	0.5	·
O=C(c1cccc(C(=O)N2CCN(c3ccccc3)CC2)c1)N1CCN(c2ccccc2)CC1	41	0.6	34	-1	0.7	13
CCOc1cc2[nH]c(=O)n(CCCN3CCCC3=O)c(=O)c2cc1OCC	-4	1	12	-2	0.9	-22
CN1CCc2nc(SCc3ccc(C(C)(C)C)cc3)c(C#N)cc2C1	31	0.7	2	1	1	·
Cn1cnc2c1c(=O)n(Cc1ccc(F)cc1Cl)c(=O)n2C	22	0.8	-6	-6	1.1	-4
CSc1ccc(Cl)c(C(=O)OCC(=O)NCC(C)C)c1	66*	0.3	23	1	0.8	·
CC1C(=O)CC(c2ccccc2)N(C)C1c1ccccc1 (stereo unspecified)	100*	0	90*	2	0.1	45
CCCCCNC(=O)c1ccccc1SC	59*	0.4	-29	4	1.3	·
CCOC(=O)c1ccc(NC(=O)CSCc2ccco2)cc1	25	0.7	48	6	0.5	5
CC(=O)c1c(C)cc(C)c(CSc2nnc(-c3ccco3)o2)c1C	45	0.5	51*	-7	0.5	55
O=C(Nc1ccc(Cl)cc1)c1ccc(-n2cccn2)c([N+](=O)[O-])c1	-4	1	-18	-8	1.2	·
Cn1cccc1C(=O)Nc1nc(-c2ccccn2)cs1	28	0.7	17	19	0.8	90*
N#CC1=C(SCC(=O)c2ccc(Br)cc2)NC2=C(C(=O)CCC2)C1c1ccco1 (stereo unspecified)	99*	0	99*	-13	0	10
CCSc1nc2ccccc2n1Cc1nc(N)nc(N(C)C)n1	90*	0.1	66*	0	0.3	10
CCOC(=O)Cc1csc(NC(=O)CCS(=O)(=O)Cc2ccccc2)n1	31	0.7	53*	-2	0.5	-12
COC(=O)CCC(=O)c1oc2ccccc2c1N	84*	0.2	35	4	0.7	-5
O=C(COc1ccc(Cl)cc1Cl)N1CCCC1	15	0.8	-12	7	1.1	·
O=C(CSc1ncc(C(F)(F)F)cc1Cl)N1CCN(S(=O)(=O)c2ccc(Cl)cc2)CC1	79*	0.2	-57	-7	1.6	·
O=C(CN1CCN(c2ccc(Cl)cc2)CC1)Nc1ccc(F)c(F)c1	26	0.7	46	4	0.5	12
CCc1ccc2[nH]c(=O)c(C(c3nnnn3CCOC)N3CCN(c4ccccc4)CC3)cc2c1 (stereo unspecified)	49	0.5	69*	-12	0.3	13
O=C(NC(CO)c1ccccc1)c1ccco1 (stereo unspecified)	3	1	18	12	0.8	·
Cc1ccc2c(c1)nnn2C1CCN(S(=O)(=O)c2ccc(C(=O)N(C)C3CCCCC3)cc2)CC1	-1	1	-5	-12	1	30
COc1ccc2c(c1OC)C(=O)N(C(C)C(=O)O)C2=O (stereo unspecified)	-8	1.1	-4	-4	1	-14
SMILES	CYP2C19 inh	CYP2C19 activ	CYP2C9 inhib	Ecoli WT expand	CYP2C9 act	Ecoli tolC
COc1ccc(CC(=O)N2CCN(c3ccccn3)CC2)cc1	·	·	·	-2	·	-9
COCCNC(=O)c1ccc(C)c(S(=O)(=O)Nc2ccc(C)cc2)c1	36	0.6	38	-12	0.6	·
Cc1cccc(C)c1Nc1nc2ccccc2o1	39	0.6	64*	9	0.4	-10
Cc1n[nH]c(C)c1CCCOc1ccccc1	87*	0.1	60*	5	0.4	·
Cn1c(Cc2cccc3ccccc23)nnc1SCC(=O)N1CCN(c2ccccc2)CC1	12	0.9	-68	-11	1.7	·
Cc1cccc(NC(=O)CCN2CC(C)OC(C)C2)c1 (stereo unspecified)	73*	0.3	2	-1	1	-10
Cc1ccccc1-n1c(SCC(N)=O)nc2sc(-c3ccccc3)cc2c1=O	63*	0.4	84*	-13	0.2	·
COc1ccc2[nH]c3ccccc3c2c1	55*	0.5	3	10	1	-20
COC(=O)C1=C(N)Oc2cc(C)n(CCc3ccccc3)c(=O)c2C1c1cccnc1 (stereo unspecified)	92*	0.1	85*	6	0.1	4
COc1ccc(C2=Nn3c(nnc3C3CCCCC3)SC2)cc1OC	64*	0.4	72*	-2	0.3	·
CN(C)c1ccc(-c2nn3c(-c4ccncc4)nnc3s2)cc1	·	·	·	·	·	84*
CCCn1c(SCC(=O)NC)nnc1C(C)C	-2	1	-20	2	1.2	-13
CC1CCN(C(=O)CSc2ccc3nnc(-c4ccc(F)cc4)n3n2)CC1	·	·	·	·	·	-10
Cc1cc(C)n(Cc2ccc(C(=O)O)cc2)n1	11	0.9	4	-6	1	·
CCOC(=O)Cn1cc(C(=O)C2CC2)c2ccccc21	38	0.6	18	-8	0.8	-18
CCCC(c1nnnn1Cc1ccc(OC)cc1)N1CCN(c2ccccc2OC)CC1 (stereo unspecified)	43	0.6	48	-4	0.5	28
COC(=O)c1cc(OC)c(OC)cc1NC(=O)c1ccc(C)o1	43	0.6	49	4	0.5	·
Cc1onc(-c2c(F)cccc2Cl)c1C(=O)NCCCN1CCOCC1	3	1	16	1	0.8	-13
O=C(NCc1ccco1)C1CCC(N2C(=O)c3ccccc3C2=O)CC1 (stereo unspecified)	24	0.8	38	-5	0.6	-13
CC(=O)C1=C(C)OC(N)=C(C#N)C1c1cc2cc(C)c(C)cc2nc1Cl (stereo unspecified)	87*	0.1	25	6	0.8	·
CCOc1ccccc1C(=O)NCc1ccc2c(c1)OCO2	98*	0	42	5	0.6	11
O=C(CN1C(=O)COc2ccccc21)N(CCCN1CCOCC1)CC1CC=CCC1 (stereo unspecified)	-7	1.1	-10	-3	1.1	-4
Cc1cc2occ(CC(=O)NC3=NCCS3)c2cc1C(C)C	26	0.7	-20	0	1.2	11
O=C(CSc1nc2ccc(Cl)cc2o1)NCc1ccc2c(c1)OCO2	23	0.8	61*	-1	0.4	·
CC(C)OC(=O)c1nnn(-c2nonc2N)c1CSc1ccccn1	74*	0.3	57*	8	0.4	0
CCC(OC(=O)c1ccco1)C(=O)NCc1ccc(C)cc1 (stereo unspecified)	23	0.8	28	-1	0.7	-5

High-throughput results (PubChem)
